# Test results published in ChEMBL document CHEMBL1151761, “Radiohalogenated prostate-specific membrane antigen (PSMA)-based ureas as imaging agents for prostate cancer” (J Med Chem, 2008).
# Assays:
# Format in all cases: ADME, organism-based
# [1] = Ratio of drug level in tumor to large intestine of human PSMA expressing PC3 PIP and PSMA deficient human PC3 flu cells xenografted SCID mouse at 2 uCi, iv after 2 hrs; conditions: in vivo
# Outline: (§1)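 Male SCID mice carried subcutaneous PSMA+ PC-3 PIP (left shoulder) and PC-3 flu (right shoulder) xenografts, 1-5 × 10^6 cells in HBSS, and were used at 3-5 mm tumor diameter. Tail-vein injection of 2 µCi radioligand; four mice per time point, killed by cervical dislocation. %ID/g from a standard dilution of the dose, decay-corrected, mean ± SD; PIP tumor:organ ratios.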
# [2] = Ratio of drug level in PC3 PIP tumor to PC3 flu tumor of human PSMA expressing PC3 PIP and PSMA deficient human PC3 flu cells xenografted SCID mouse at 2 uCi, iv after 2 hrs; conditions: in vivo; outline: as §1
# [3] = Ratio of drug level in tumor to stomach of human PSMA expressing PC3 PIP and PSMA deficient human PC3 flu cells xenografted SCID mouse at 2 uCi, iv after 30 mins; conditions: in vivo, 0.5 h
# Outline: (§2)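 Male SCID mice carried subcutaneous xenografts: PSMA+ PC-3 PIP behind the left shoulder and PSMA− PC-3 flu behind the right, 1–5 × 10^6 cells in HBSS. Mice were used at 3–5 mm tumor diameter. 2 μCi was given by tail vein, and 4 mice per time point were killed by cervical dislocation. %ID/g came from a standard dilution of the dose, decay-corrected. Ratio is PIP tumor %ID/g to organ %ID/g.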
# [4] = Biodistribution in PC3 flu tumor of PSMA expressing human PC3 PIP and PSMA deficient human PC3 flu cells xenografted SCID mouse at 2 uCi, iv after 2 hrs; conditions: in vivo; outline: as §1
# Muscle tissue = assay: Biodistribution in muscle of PSMA expressing human PC3 PIP and PSMA deficient human PC3 flu cells xenografted SCID mouse at 2 uCi, iv after 60 mins; conditions: in vivo, 1 h
# [5] = Ratio of drug level in tumor to lung of human PSMA expressing PC3 PIP and PSMA deficient human PC3 flu cells xenografted SCID mouse at 2 uCi, iv after 30 mins; conditions: in vivo, 0.5 h; outline: as §1
# [6] = Ratio of drug level in tumor to bladder of human PSMA expressing PC3 PIP and PSMA deficient human PC3 flu cells xenografted SCID mouse at 2 uCi, iv after 5 hrs; conditions: in vivo; outline: as §1
# [7] = Ratio of drug level in tumor to blood of human PSMA expressing PC3 PIP and PSMA deficient human PC3 flu cells xenografted SCID mouse at 2 uCi, iv after 2 hrs
# Outline: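 Male SCID mice carried subcutaneous xenografts of PSMA+ PC-3 PIP cells behind the left shoulder and PSMA− PC-3 flu cells behind the right (1–5 × 10^6 cells in HBSS), used at a tumour diameter of 3–5 mm. Each mouse received 2 μCi of radioiodinated tracer via the tail vein. Tissues were harvested at each time point for %ID/g against a standard dilution of the dose, decay-corrected. Ratios are PIP tumour:organ.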
# [8] = Biodistribution in PC3 PIP tumor of PSMA expressing human PC3 PIP and PSMA deficient human PC3 flu cells xenografted SCID mouse at 2 uCi, iv after 60 mins; conditions: in vivo, 1 h
# [9] = Biodistribution in PC3 flu tumor of PSMA expressing human PC3 PIP and PSMA deficient human PC3 flu cells xenografted SCID mouse at 2 uCi, iv after 5 hrs; conditions: in vivo; outline: as §1
# Liver = assay: Biodistribution in liver of PSMA expressing human PC3 PIP and PSMA deficient human PC3 flu cells xenografted SCID mouse at 2 uCi, iv after 60 mins; conditions: in vivo, 1 h
# [10] = Ratio of drug level in tumor to muscle of human PSMA expressing PC3 PIP and PSMA deficient human PC3 flu cells xenografted SCID mouse at 2 uCi, iv after 5 hrs; conditions: in vivo; outline: as §1
# Kidney = assay: Biodistribution in kidney of PSMA expressing human PC3 PIP and PSMA deficient human PC3 flu cells xenografted SCID mouse at 2 uCi, iv after 60 mins; conditions: in vivo, 1 h
# [11] = Ratio of drug level in tumor to stomach of human PSMA expressing PC3 PIP and PSMA deficient human PC3 flu cells xenografted SCID mouse at 2 uCi, iv after 5 hrs; conditions: in vivo; outline: as §2
# [12] = Ratio of drug level in tumor to bladder of human PSMA expressing PC3 PIP and PSMA deficient human PC3 flu cells xenografted SCID mouse at 2 uCi, iv after 2 hrs; conditions: in vivo; outline: as §1
# [13] = Ratio of drug level in tumor to liver of human PSMA expressing PC3 PIP and PSMA deficient human PC3 flu cells xenografted SCID mouse at 2 uCi, iv after 5 hrs; conditions: in vivo; outline: as §1
# [14] = Ratio of drug level in tumor to liver of human PSMA expressing PC3 PIP and PSMA deficient human PC3 flu cells xenografted SCID mouse at 2 uCi, iv after 2 hrs; conditions: in vivo; outline: as §1
# Pancreas [15] = assay: Biodistribution in pancreas of PSMA expressing human PC3 PIP and PSMA deficient human PC3 flu cells xenografted SCID mouse at 2 uCi, iv after 2 hrs; conditions: in vivo
# Urinary bladder = assay: Biodistribution in bladder of PSMA expressing human PC3 PIP and PSMA deficient human PC3 flu cells xenografted SCID mouse at 2 uCi, iv after 5 hrs; conditions: in vivo
# Lung = assay: Biodistribution in lung of PSMA expressing human PC3 PIP and PSMA deficient human PC3 flu cells xenografted SCID mouse at 2 uCi, iv after 30 mins; conditions: in vivo, 0.5 h
# Stomach = assay: Biodistribution in stomach of PSMA expressing human PC3 PIP and PSMA deficient human PC3 flu cells xenografted SCID mouse at 2 uCi, iv after 5 hrs; conditions: in vivo
# Spleen [16] = assay: Biodistribution in spleen of PSMA expressing human PC3 PIP and PSMA deficient human PC3 flu cells xenografted SCID mouse at 2 uCi, iv after 2 hrs; conditions: in vivo
# [17] = Ratio of drug level in tumor to muscle of human PSMA expressing PC3 PIP and PSMA deficient human PC3 flu cells xenografted SCID mouse at 2 uCi, iv after 60 mins; conditions: in vivo, 1 h; outline: as §1
# [18] = Ratio of drug level in tumor to liver of human PSMA expressing PC3 PIP and PSMA deficient human PC3 flu cells xenografted SCID mouse at 2 uCi, iv after 30 mins; conditions: in vivo, 0.5 h; outline: as §1
# [19] = Biodistribution in PC3 PIP tumor of PSMA expressing human PC3 PIP and PSMA deficient human PC3 flu cells xenografted SCID mouse at 2 uCi, iv after 5 hrs; conditions: in vivo
# Pancreas [20] = assay: Biodistribution in pancreas of PSMA expressing human PC3 PIP and PSMA deficient human PC3 flu cells xenografted SCID mouse at 2 uCi, iv after 5 hrs; conditions: in vivo
# [21] = Biodistribution in large intestine of PSMA expressing human PC3 PIP and PSMA deficient human PC3 flu cells xenografted SCID mouse at 2 uCi, iv after 60 mins; conditions: in vivo, 1 h; outline: as §1
# Spleen [22] = assay: Biodistribution in spleen of PSMA expressing human PC3 PIP and PSMA deficient human PC3 flu cells xenografted SCID mouse at 2 uCi, iv after 60 mins; conditions: in vivo, 1 h
# [23] = Biodistribution in small intestine of PSMA expressing human PC3 PIP and PSMA deficient human PC3 flu cells xenografted SCID mouse at 2 uCi, iv after 30 mins; conditions: in vivo, 0.5 h; outline: as §1
smiles,measurement,setting,value
O=C(O)CC[C@H](NC(=O)N[C@@H](CCCCNC(=O)c1ccc([18F])cc1)C(=O)O)C(=O)O,Ratio,[1],19
same,Ratio,[2],15
same,Ratio,[3],11
same,Drug uptake,[4],0.25 % ID/g
same,Drug uptake,Muscle tissue,0.5 % ID/g
same,Ratio,[5],5
same,Ratio,[6],0.7
same,Kp at 2 h,[7],9
same,Drug uptake,[8],6.4 % ID/g
same,Drug uptake,[9],0.1 % ID/g
same,Drug uptake,Liver,5.8 % ID/g
same,Ratio,[10],35
same,Drug uptake,Kidney,48 % ID/g
same,Ratio,[11],88
same,Ratio,[12],0.3
same,Ratio,[13],3.5
same,Ratio,[14],0.3
same,Drug uptake,Pancreas [15],0.15 % ID/g
same,Drug uptake,Urinary bladder,5.2 % ID/g
same,Drug uptake,Lung,1.7 % ID/g
same,Drug uptake,Stomach,0.04 % ID/g
same,Drug uptake,Spleen [16],4.4 % ID/g
same,Ratio,[17],13
same,Ratio,[18],1
same,Drug uptake,[19],3.5 % ID/g
same,Drug uptake,Pancreas [20],0.05 % ID/g
same,Drug uptake,[21],0.5 % ID/g
same,Drug uptake,Spleen [22],7.2 % ID/g
same,Drug uptake,[23],1.7 % ID/g
